Results taken from ChEMBL document CHEMBL4819099, “A biphenyl inhibitor of eIF4E targeting an internal binding site enables the design of cell-permeable PROTAC-degraders” (Eur J Med Chem, 2021).
Each block holds one compound with its values, some of them ahead of it. The source made the active and inactive calls. No cut-off for these calls is given here.

Columns and labels:
MM1.S [1] = test: Cytotoxicity against human MM1.S cells assessed as reduction in cell viability after 48 hrs by Cell specific bioluminescence imaging (CS-BLI) assay
MCF7 [2] = test: Cytotoxicity against human MCF7 cells assessed as reduction in cell viability after 48 hrs by Cell specific bioluminescence imaging (CS-BLI) assay; settings: MCF7, 48 h
MM1.S [3] = test: Cytotoxicity against human MM1.S cells assessed as reduction in cell viability after 24 hrs by Cell specific bioluminescence imaging (CS-BLI) assay
MCF7 [4] = test: Cytotoxicity against human MCF7 cells assessed as reduction in cell viability after 72 hrs by Cell specific bioluminescence imaging (CS-BLI) assay; settings: MCF7, 72 h
MM1.S [5] = test: Cytotoxicity against human MM1.S cells assessed as reduction in cell viability after 72 hrs by Cell specific bioluminescence imaging (CS-BLI) assay
MCF7 [6] = test: Cytotoxicity against human MCF7 cells assessed as reduction in cell viability after 24 hrs by Cell specific bioluminescence imaging (CS-BLI) assay; settings: MCF7, 24 h
[7] = target: Protein cereblon/Zinc finger protein 827 (Homo sapiens) (UniProt Q96SW2+Q17R98); test: Protac activity at CRBN/ZNF827 in human Kelly cells assessed as induction of ZNF827 degradation by measuring downregulation of ZNF827 protein expression at 1 uM measured after 5 hrs by proteomics analysis based LC-MS analysis; format: cell-based
Protein cereblon/Zinc finger protein 827 (Homo sapiens), sequence (Q17R98 whole entry, looked up): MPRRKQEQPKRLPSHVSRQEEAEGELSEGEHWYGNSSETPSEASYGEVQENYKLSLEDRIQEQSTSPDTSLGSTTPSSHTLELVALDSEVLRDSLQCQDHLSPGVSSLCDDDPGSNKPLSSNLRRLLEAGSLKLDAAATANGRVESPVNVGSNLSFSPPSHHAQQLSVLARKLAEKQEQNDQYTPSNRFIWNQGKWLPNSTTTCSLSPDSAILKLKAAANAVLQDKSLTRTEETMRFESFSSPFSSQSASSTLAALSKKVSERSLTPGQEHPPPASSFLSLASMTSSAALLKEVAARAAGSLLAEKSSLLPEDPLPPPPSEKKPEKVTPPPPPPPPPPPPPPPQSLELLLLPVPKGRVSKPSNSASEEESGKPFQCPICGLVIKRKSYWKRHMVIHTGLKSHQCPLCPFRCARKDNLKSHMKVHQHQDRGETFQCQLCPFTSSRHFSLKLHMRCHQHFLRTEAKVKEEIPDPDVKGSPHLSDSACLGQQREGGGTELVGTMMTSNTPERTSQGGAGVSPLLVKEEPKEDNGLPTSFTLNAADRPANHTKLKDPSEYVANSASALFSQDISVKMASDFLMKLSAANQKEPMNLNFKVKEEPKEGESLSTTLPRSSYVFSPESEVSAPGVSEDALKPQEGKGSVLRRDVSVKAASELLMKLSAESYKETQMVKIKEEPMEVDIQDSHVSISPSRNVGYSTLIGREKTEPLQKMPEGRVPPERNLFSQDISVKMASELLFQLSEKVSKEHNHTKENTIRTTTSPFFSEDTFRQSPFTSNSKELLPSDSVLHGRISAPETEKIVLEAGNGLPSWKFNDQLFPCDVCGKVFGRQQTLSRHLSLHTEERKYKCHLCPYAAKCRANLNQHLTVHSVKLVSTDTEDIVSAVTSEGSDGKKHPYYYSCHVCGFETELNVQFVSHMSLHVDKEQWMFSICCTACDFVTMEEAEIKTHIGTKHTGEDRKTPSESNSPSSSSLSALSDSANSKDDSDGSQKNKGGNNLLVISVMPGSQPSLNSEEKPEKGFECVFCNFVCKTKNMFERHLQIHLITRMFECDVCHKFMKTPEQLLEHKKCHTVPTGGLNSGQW
Protein cereblon/Zinc finger protein 827 (Homo sapiens), sequence (Q96SW2 whole entry, looked up): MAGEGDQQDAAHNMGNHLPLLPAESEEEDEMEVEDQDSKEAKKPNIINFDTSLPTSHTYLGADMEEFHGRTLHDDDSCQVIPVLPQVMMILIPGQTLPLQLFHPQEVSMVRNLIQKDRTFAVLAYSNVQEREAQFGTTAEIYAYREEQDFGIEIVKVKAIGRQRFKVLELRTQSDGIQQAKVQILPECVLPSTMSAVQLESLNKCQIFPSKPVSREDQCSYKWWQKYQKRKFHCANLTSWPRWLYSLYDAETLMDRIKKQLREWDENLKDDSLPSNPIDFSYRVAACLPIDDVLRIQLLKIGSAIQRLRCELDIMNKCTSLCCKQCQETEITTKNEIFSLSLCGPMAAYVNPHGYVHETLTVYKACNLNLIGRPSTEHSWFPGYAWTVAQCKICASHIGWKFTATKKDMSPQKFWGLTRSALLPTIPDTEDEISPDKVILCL
Summary of the method: (§1)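 Kelly cells given 1 μM compound or DMSO (biological triplicate) for 5 h; urea/EPPS pH 8.5 lysis, 100 μg protein reduced, alkylated, digested, TMT-labelled, high-pH reverse-phase fractionated into 96 fractions; LC-MS over a 190 min 9-32% acetonitrile gradient with MS3-based TMT quantification with real-time search; change relative to DMSO.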

Protein cereblon = Protein cereblon (Homo sapiens, UniProt Q96SW2); test: Binding affinity to Cereblon in human Flp293T cells transfected with BRD4(BD2)-GFP fusion protein and mCherry reporter assessed as inhibition of dBET6-induced BRD4(BD2) degradation after 5 hrs fluorescence based analysis; format: cell-based, Flp-In-293
Protein cereblon, sequence (Q96SW2 whole entry, the tested form may be a part): as the sequence (Q96SW2 whole entry, looked up) above
Summary of the method: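 Flp293T cells stably expressing BRD4_BD2-GFP plus mCherry reporter, seeded a day earlier in FluoroBrite DMEM/10% FBS; compounds in dose response co-dosed with 100 nM dBET6 (0.5% DMSO), 5 h. […] Lenalidomide positive control.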

[8] = target: Protein cereblon/Zinc finger protein 692 (Homo sapiens) (UniProt Q96SW2+Q9BU19); test: Protac activity at CRBN/ZNF692 in human Kelly cells assessed as induction of ZNF692 degradation by measuring downregulation of ZNF692 protein expression at 1 uM measured after 5 hrs by proteomics analysis based LC-MS analysis; format: cell-based; summary of the method: as §1
Protein cereblon/Zinc finger protein 692 (Homo sapiens), sequence (Q96SW2 whole entry, looked up): as above
Protein cereblon/Zinc finger protein 692 (Homo sapiens), sequence (Q9BU19 whole entry, looked up): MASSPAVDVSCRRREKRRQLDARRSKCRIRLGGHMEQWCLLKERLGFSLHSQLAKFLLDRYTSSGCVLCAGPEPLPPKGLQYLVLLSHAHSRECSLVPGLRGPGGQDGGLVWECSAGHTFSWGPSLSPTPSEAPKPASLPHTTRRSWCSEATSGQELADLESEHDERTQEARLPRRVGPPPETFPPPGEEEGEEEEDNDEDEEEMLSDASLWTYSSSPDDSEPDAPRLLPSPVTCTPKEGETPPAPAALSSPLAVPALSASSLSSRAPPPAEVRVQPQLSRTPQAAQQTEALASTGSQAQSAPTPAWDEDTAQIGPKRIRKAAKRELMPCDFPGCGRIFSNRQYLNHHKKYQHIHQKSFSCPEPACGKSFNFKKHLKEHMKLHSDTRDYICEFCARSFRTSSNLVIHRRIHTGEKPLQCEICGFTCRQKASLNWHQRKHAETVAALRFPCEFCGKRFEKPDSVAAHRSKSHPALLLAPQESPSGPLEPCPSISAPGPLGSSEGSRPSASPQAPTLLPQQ

[9] = target: Protein cereblon/Sal-like protein 4 (Homo sapiens) (UniProt Q96SW2+Q9UJQ4); test: Protac activity at CRBN/SALL4 in human Kelly cells assessed as induction of SALL4 degradation by measuring downregulation of SALL4 protein expression at 1 uM measured after 5 hrs by proteomics analysis based LC-MS analysis; format: cell-based; summary of the method: as §1
Protein cereblon/Sal-like protein 4 (Homo sapiens), sequence (Q96SW2 whole entry, looked up): as the sequence (Q96SW2 whole entry, looked up) above
Protein cereblon/Sal-like protein 4 (Homo sapiens), sequence (Q9UJQ4 whole entry, looked up): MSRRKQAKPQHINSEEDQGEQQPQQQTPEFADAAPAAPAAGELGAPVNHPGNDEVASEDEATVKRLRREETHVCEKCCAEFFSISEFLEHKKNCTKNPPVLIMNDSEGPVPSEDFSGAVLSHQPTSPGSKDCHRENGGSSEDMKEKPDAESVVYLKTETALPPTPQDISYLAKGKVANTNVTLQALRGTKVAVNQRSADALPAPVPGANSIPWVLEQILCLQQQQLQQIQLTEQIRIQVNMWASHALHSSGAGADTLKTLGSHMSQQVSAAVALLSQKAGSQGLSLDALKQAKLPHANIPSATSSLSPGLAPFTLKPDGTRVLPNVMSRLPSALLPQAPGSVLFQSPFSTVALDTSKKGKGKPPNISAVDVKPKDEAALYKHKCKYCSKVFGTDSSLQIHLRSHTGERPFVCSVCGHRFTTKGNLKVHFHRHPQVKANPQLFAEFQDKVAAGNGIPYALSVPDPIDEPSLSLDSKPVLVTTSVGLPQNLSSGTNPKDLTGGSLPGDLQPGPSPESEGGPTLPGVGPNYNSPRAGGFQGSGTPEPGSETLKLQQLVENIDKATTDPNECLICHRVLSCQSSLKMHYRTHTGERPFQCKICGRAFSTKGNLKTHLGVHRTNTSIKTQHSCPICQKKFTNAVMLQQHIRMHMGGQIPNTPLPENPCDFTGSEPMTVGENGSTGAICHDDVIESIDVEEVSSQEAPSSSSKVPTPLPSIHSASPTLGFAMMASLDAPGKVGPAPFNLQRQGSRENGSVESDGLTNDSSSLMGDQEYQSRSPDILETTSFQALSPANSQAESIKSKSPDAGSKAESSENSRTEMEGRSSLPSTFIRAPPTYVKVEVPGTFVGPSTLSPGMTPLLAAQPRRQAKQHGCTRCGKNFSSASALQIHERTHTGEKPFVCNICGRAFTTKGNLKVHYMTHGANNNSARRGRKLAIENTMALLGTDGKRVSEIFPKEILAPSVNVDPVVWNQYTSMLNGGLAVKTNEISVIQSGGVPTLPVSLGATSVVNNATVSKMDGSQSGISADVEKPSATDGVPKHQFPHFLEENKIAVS

[10] = target: T1, Protein cereblon/Eukaryotic translation initiation factor 4E (Homo sapiens) (UniProt P06730+Q96SW2); test: Protac activity at CRBN/eIF4E in human Kelly cells assessed as induction of eIF4E degradation by measuring downregulation of eIF4E protein expression at 1 uM measured after 5 hrs by proteomics analysis based LC-MS analysis; format: cell-based; summary of the method: as §1
T1 sequence (P06730 whole entry, looked up): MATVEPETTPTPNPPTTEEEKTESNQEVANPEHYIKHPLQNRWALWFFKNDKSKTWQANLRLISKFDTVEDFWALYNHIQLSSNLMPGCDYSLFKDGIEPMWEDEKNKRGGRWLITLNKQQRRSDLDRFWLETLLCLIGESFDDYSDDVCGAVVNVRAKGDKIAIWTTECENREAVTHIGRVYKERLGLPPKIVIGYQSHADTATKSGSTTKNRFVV
T1 sequence (Q96SW2 whole entry, looked up): as the sequence (Q96SW2 whole entry, looked up) above

HeLa = test: Cytotoxicity activity against human HeLa cells assessed as cell killing at 10 uM measured after 24 hrs by CellTiter Glo luminescence assay; format: functional
Summary of the method: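 HeLa cells in 4.5 g/L glucose DMEM, 10% FBS, 1% pen/strep, 5x10³ cells/well; medium replaced 24 h post-seeding with drug-containing medium at equal DMSO. CellTiter-Glo luminescence read, normalized to DMSO control; at least two experiments, triplicates.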

[11] = target: T1, Protein cereblon/Eukaryotic translation initiation factor 4E (Homo sapiens); test: Protac activity at CRBN/eIF4E in human HEK293T cells assessed as induction of intracellular eIF4E degradation at 1 uM measured after 0.5 to 24 hrs by Western blot analysis; format: cell-based; settings: time 0.5-24 hrs
Summary of the method: (§2)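 HEK293T cells exposed either to 0.1-10 μM PROTAC for 24 h or to 1 μM PROTAC for 0.5 to 24 h, DMSO-treated cells alongside; eIF4E level assessed by immunoblotting.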

[12] = target: T1, Protein cereblon/Eukaryotic translation initiation factor 4E (Homo sapiens); test: Protac activity at CRBN/eIF4E in human HEK293T cells assessed as induction of intracellular eIF4E degradation at 0.1 to 10 uM measured after 24 hrs by Western blot analysis; format: cell-based; settings: dose 0.1-10 µM; summary of the method: as §2
[13] = target: T1, Protein cereblon/Eukaryotic translation initiation factor 4E (Homo sapiens); test: Protac activity at CRBN/eIF4E in human HEK293T cells assessed as induction of eIF4E ubiquitination at 1 uM in presence of 26S proteasome inhibitor, Bortezomib by Western blot analysis; format: cell-based
Summary of the method: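 HEK293T cells incubated with 1 μM PROTAC plus 100 nM bortezomib; eIF4E ubiquitination compared with bortezomib-alone and DMSO-treated cells.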

Compound: O=C(O)C(Cc1ccccc1[N+](=O)[O-])=NNc1nc(-c2ccc(Cl)c(Cl)c2)cs1
- IC50 (MM1.S [1]): 18.7 µM
- IC50 (MCF7 [2]): 43.1 µM
- IC50 (MM1.S [3]): 22.6 µM
- IC50 (MCF7 [4]): 35.1 µM
- IC50 (MM1.S [5]): 15.6 µM
- IC50 (MCF7 [6]): 71.2 µM

Compound: C/C(=N\Nc1nc(-c2ccc(-c3ccccc3)cc2)cs1)C(=O)NCCCNc1cccc2c1C(=O)N(C1CCC(=O)NC1=O)C2=O (configuration not stated)
- Activity (HeLa): 50%

Compound: C/C(=N\Nc1nc(-c2ccc(Cl)c(Cl)c2)c(CC(=O)NCCNc2cccc3c2C(=O)N(C2CCC(=O)NC2=O)C3=O)s1)C(=O)OCOC(=O)C(C)(C)C (configuration not stated)
- IC50 (Protein cereblon): 20.7 µM
- Activity [11]: inactive
- Activity [12]: inactive
- Activity [13]: inactive

Compound: O=C(COc1cccc2c1C(=O)N(C1CCC(=O)NC1=O)C2=O)NCCCCNC(=O)Cc1sc(N/N=C(\Cc2ccccc2[N+](=O)[O-])C(=O)O)nc1-c1ccc(Cl)c(Cl)c1 (configuration not stated)
- Activity (Protein cereblon; Flp-In-293): inactive

More lines, main results first:

- Activity [7]: Active
- IC50 (Protein cereblon): 1.6 µM
- Activity [8]: Active
- Activity [9]: Active
- Activity [10]: inactive
Compound: C/C(=N\Nc1nc(-c2ccc(-c3ccccc3)cc2)cs1)C(=O)NCCCCNc1cccc2c1C(=O)N(C1CCC(=O)NC1=O)C2=O (configuration not stated)

- Activity [11]: inactive
- Activity [12]: inactive
- Activity [13]: inactive
Compound: C/C(=N\Nc1nc(-c2ccc(-c3ccccc3)cc2)cs1)C(=O)NCCNc1cccc2c1C(=O)N(C1CCC(=O)NC1=O)C2=O (configuration not stated)
- Activity (HeLa): 50%

- IC50 (Protein cereblon): 13 µM
Compound: O=C1CCC(N2C(=O)c3cccc(NCCCCNC(=O)/C(=N\Nc4nc(-c5ccc(-c6ccccc6)cc5)cs4)c4ccccc4[N+](=O)[O-])c3C2=O)C(=O)N1 (configuration not stated)
